Data: article PMC2715132 (The Journal of Experimental Medicine, 2009)
Read-outs that look alike come from different tables or passages of the source.

Columns and labels:
T. gondii Prugniaud = assay: T. gondii growth in HFF monolayer, [3H]uracil incorporation; format: cell-based; settings: Toxoplasma gondii, read-out: EC50 (nM ± SD)
How it was run: (§1)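 Confluent human fibroblasts infected with tachyzoites with or without test compound. After 72 h, washed and pulsed with [3H]uracil for 4 h, then washed and solubilized. Acid-precipitable radioactivity counted by liquid scintillation. EC50 by nonlinear regression.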

T. gondii RH WT [1] = assay: Immunofluorescence of intracellular T. gondii; format: cell-based, Toxoplasma gondii; settings: IFA, 24 h, 40 nM FR235222, 1 µM pyrimethamine
How it was run: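 Confluent HFF monolayers infected with RH tachyzoites with 40 nM test compound, 0.1% DMSO or 1 µM pyrimethamine for 24 h. Fixed/permeabilized 20 min (3% formaldehyde, 0.2% Triton X-100) and blocked with 5% FBS/5% goat serum. Stained with anti-AcH4 antiserum and anti-IMC1 monoclonal (1:1,000), Alexa 568/488 secondaries, and Hoechst 33258 for DNA.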

T. gondii RH WT [2] = assay: T. gondii growth in HFF monolayer, [3H]uracil incorporation; format: cell-based; settings: Toxoplasma gondii
How it was run: as §1

T. gondii RH M190D4 = assay: as above; format: cell-based, Toxoplasma gondii
How it was run: as §1

[3] = system: T. gondii type II Prugniaud strain; assay: Bradyzoite differentiation, SRS9/P36 expression by IFA; format: cell-based, Toxoplasma gondii
P. falciparum = assay: Antimalarial activity in vitro, P. falciparum intraerythrocytic growth; format: cell-based, Plasmodium falciparum; settings: 3D7 chloroquine sensitive, Dd2 chloroquine resistant, Fig. 1 C, n = 4
How it was run: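 Drug exposure: 48 h for asynchronous 3D7 and Dd2 cultures, 20 h for plasmion-enriched 3D7 schizonts. Growth was read by […] incorporation, and EC50 was derived by nonlinear regression.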

HFFs = assay: Mammalian host cell proliferation; format: cell-based, human; settings: in vitro, parasites versus HFF cells
[4] = system: histone H4 acetylation in T. gondii RH WT; assay: Immunoblot of histone acetylation in extracellular tachyzoites; format: cell-based, Toxoplasma gondii
N. caninum = N. caninum growth in HFF monolayer; format: cell-based, Neospora caninum; settings: read-out: EC50 (nM ± SD), mean ± SD
[5] = system: histone H4 acetylation in T. gondii TgHDAC3^T99A resistant line; assay: Immunoblot of histone acetylation in extracellular tachyzoites; format: cell-based, Toxoplasma gondii; settings: 20 nM FR235222, immunoblot
[6] = system: histone H4 acetylation in T. gondii TgHDAC3^T99I resistant line; assay: as above; format: cell-based, Toxoplasma gondii; settings: 20 nM FR235222, immunoblot
[7] = system: 20.m00351 mRNA, T. gondii type II Prugniaud strain; assay: Semiquantitative RT-PCR of 20.m00351 mRNA; format: cell-based, Toxoplasma gondii; settings: 40 nM FR235222 for 3 d, n = 3
[8] = read-out: EC50, T. gondii intracellular growth
[9] = read-out: EC50 (nM ± SD), T. gondii RH M190D4 (FR235222-resistant mutant, TgHDAC3 T99A) in HFF monolayer, [3H]uracil incorporation, mean ± SD

With `CCc1nc(N)nc(N)c1-c1ccc(Cl)cc1` [Pyrimethamine, pyrimethamine] the EC50 (T. gondii Prugniaud) was 195 ± 1 nM, the “AcH4 signals in nuclei of treated parasites versus DMSO control” value (T. gondii RH WT [1]) was “not observed” and the EC50 (T. gondii RH WT [2]; read-out: EC50 (nM ± SD), SD) was 285 ± 61 nM. The EC50 (T. gondii RH WT [2]; [8]) was 300 nM, the EC50 (T. gondii RH M190D4; Toxoplasma gondii, read-out: EC50 (nM ± SD)) was 300 ± 11 nM and the “induction of SRS9/P36” value ([3]; 1 µM pyrimethamine, 2–3 d, IFA with anti-P36) was “very weak induction”.
In the case of FR235222, the “comparison of EC50s on clones 3D7 and Dd2” value (P. falciparum) is reported as “equivalent”, the “sensitivity of parasites relative to HFF cells” value (HFFs) is reported as roughly 10 times and the “increase of AcH4 signals” value ([4]; WT, 20 nM FR235222, immunoblot) is reported as “approximately eightfold”. The “increase of AcH4 signals” value ([4]; extracellular tachyzoites incubated with drug 4 h, immunoblot) was “approximately eightfold”, the “acetylation of histones H2B (K12 and K15) and H3K9” value ([4]; immunoblot, FR235222 treatment (Fig. S2)) was “not affected” and the EC50 (N. caninum) was 8 ± 2 nM. For the same compound, the “increase of AcH4 signals” value [5] was “approximately threefold”, the “change of AcH4 signals” value [6] was “remained unchanged” and the “AcH4 signals in nuclei of treated parasites versus DMSO control” value (T. gondii RH WT [1]) was “higher”. For the same compound, the EC50 (T. gondii RH M190D4; [9]) was 62 ± 5 nM, the “parasitic vacuoles expressing SRS9/P36” value ([3]; 40 nM FR235222, 2–3 d, IFA with anti-P36, n = 2) was roughly 80% and the “20.m00351 mRNA levels” value [7] was “accumulated”.
`O=C(CCCCCN1C(=O)c2cccc3cccc(c23)C1=O)NO` [Scriptaid] gave an EC50 (T. gondii RH WT [2]; [8]) of 400 nM.
With `CCC(=O)CCCCC[C@@H]1NC(=O)[C@H]2CCCCN2C(=O)[C@H]([C@@H](C)CC)NC(=O)[C@H](Cc2cn(OC)c3ccccc23)NC1=O` [Apicidin, apicidin] the EC50 (T. gondii RH M190D4; [9]) was 67 ± 16 nM.
